ChEMBL document CHEMBL4033643, “Synthesis and in vitro antitumour activity of crassalactone D, its stereoisomers and novel cinnamic ester derivatives” (Eur J Med Chem, 2017)
Activity calls are given as the source filed them. The rule behind the calls is not given here.

Assays:
MRC5 = test: Cytotoxicity against human MRC5 cells assessed as reduction in cell viability after 72 hrs by MTT assay; format: cell-based; conditions: MRC5, 72 h
HeLa = test: Cytotoxicity against human HeLa cells assessed as reduction in cell viability after 72 hrs by MTT assay; format: functional, cell-based
MDA-MB-231 = test: Cytotoxicity against human MDA-MB-231 cells assessed as reduction in cell viability after 72 hrs by MTT assay; format: functional, cell-based; conditions: MDA-MB-231, 72 h
MCF7 = test: Cytotoxicity against human MCF7 cells assessed as reduction in cell viability after 72 hrs by MTT assay; format: functional, cell-based; conditions: MCF7, 72 h
Raji = test: Cytotoxicity against human Raji cells assessed as reduction in cell viability after 72 hrs by MTT assay; format: functional, cell-based
Jurkat = test: Cytotoxicity against human Jurkat cells assessed as reduction in cell viability after 72 hrs by MTT assay; format: functional, cell-based
HL-60 = test: Cytotoxicity against human HL60 cells assessed as reduction in cell viability after 72 hrs by MTT assay; format: functional, cell-based; conditions: HL-60, 72 h
K562 [1] = test: Cytotoxicity against human K562 cells assessed as reduction in cell viability after 72 hrs by MTT assay; format: functional, cell-based; conditions: K562, 72 h
A549 = test: Cytotoxicity against human A549 cells assessed as reduction in cell viability after 72 hrs by MTT assay; format: functional, cell-based; conditions: A549, 72 h
K562 [2] = test: Cell cycle arrest in human K562 cells assessed as accumulation at sub G1 phase at IC50 after 72 hrs by propidium iodide staining based flow cytometry (reference value: 1.48%); format: functional
K562 [3] = test: Cell cycle arrest in human K562 cells assessed as accumulation at G0/G1 phase at IC50 after 72 hrs by propidium iodide staining based flow cytometry (reference value: 38.48%); format: functional
K562 [4] = test: Cell cycle arrest in human K562 cells assessed as accumulation at S phase at IC50 after 72 hrs by propidium iodide staining based flow cytometry (reference value: 41.03%); format: functional
K562 [5] = test: Cell cycle arrest in human K562 cells assessed as accumulation at G2/M phase at IC50 after 72 hrs by propidium iodide staining based flow cytometry (reference value: 19.01%); format: functional
K562 [6] = test: Induction of apoptosis in human K562 cells assessed as specific apoptosis by Annexin V-FITC/propidium iodide staining based flow cytometry; format: functional; design: concentration or dose not given beside the values
K562 [7] = test: Induction of apoptosis in human K562 cells assessed as specific necrosis by Annexin V-FITC/propidium iodide staining based flow cytometry; format: functional; design: concentration or dose not given beside the values
K562 [8] = test: Induction of apoptosis in human K562 cells assessed as decrease in Bcl-2 expression level by Western blot analysis; format: functional, cell-based
Procedure, shortened: (§1)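 Western blot of treated K562 cells for Bcl-2, Bax, activated caspase 3 and cleaved PARP (85 kDa fragment). Blots developed by ECL, with band expression quantified by densitometry against an untreated control sample.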

K562 [9] = test: Induction of apoptosis in human K562 cells assessed as increase in Bax expression level by Western blot analysis; format: functional, cell-based; procedure, shortened: as §1
K562 [10] = test: Cell cycle arrest in human K562 cells assessed as total cell levels at G0/G1 phase at IC50 after 72 hrs by propidium iodide staining based flow cytometry (reference value: 39.97%); format: functional
K562 [11] = test: Cell cycle arrest in human K562 cells assessed as total cell levels at S phase at IC50 after 72 hrs by propidium iodide staining based flow cytometry (reference value: 36.49%); format: functional
K562 [12] = test: Cell cycle arrest in human K562 cells assessed as total cell levels at G2/M phase at IC50 after 72 hrs by propidium iodide staining based flow cytometry (reference value: 14.31%); format: functional
K562 [13] = test: Cell cycle arrest in human K562 cells assessed as total cell levels at M4 phase at IC50 after 72 hrs by propidium iodide staining based flow cytometry (reference value: 0.50%); format: functional
K562 [14] = test: Induction of apoptosis in human K562 cells assessed as gated necrotic cells by Annexin V-FITC/propidium iodide staining based flow cytometry (reference value: 0.24%); format: functional
K562 [15] = test: Induction of apoptosis in human K562 cells assessed as gated late apoptotic cells by Annexin V-FITC/propidium iodide staining based flow cytometry (reference value: 0.88%); format: functional
K562 [16] = test: Induction of apoptosis in human K562 cells assessed as gated viable cells by Annexin V-FITC/propidium iodide staining based flow cytometry (reference value: 95.78%); format: functional
K562 [17] = test: Induction of apoptosis in human K562 cells assessed as gated early apoptotic cells by Annexin V-FITC/propidium iodide staining based flow cytometry (reference value: 3.18%); format: functional
K562 [18] = test: Induction of apoptosis in human K562 cells assessed as total necrotic cells by Annexin V-FITC/propidium iodide staining based flow cytometry (reference value: 0.23%); format: functional
K562 [19] = test: Induction of apoptosis in human K562 cells assessed as total late apoptotic cells by Annexin V-FITC/propidium iodide staining based flow cytometry (reference value: 0.77%); format: functional
K562 [20] = test: Induction of apoptosis in human K562 cells assessed as total viable cells by Annexin V-FITC/propidium iodide staining based flow cytometry (reference value: 92.45%); format: functional
K562 [21] = test: Induction of apoptosis in human K562 cells assessed as total early apoptotic cells by Annexin V-FITC/propidium iodide staining based flow cytometry (reference value: 3.07%); format: functional

O=C1C=C[C@@]2(C[C@H](O)[C@H](c3ccccc3)O2)O1
IC50 (MRC5): > 100 µM
IC50 (HeLa): 4.61 µM
IC50 (MDA-MB-231): > 100 µM
IC50 (MCF7): 1.97 µM
IC50 (Raji): 2.69 µM
IC50 (Jurkat): 0.96 µM
IC50 (HL-60): 0.19 µM
IC50 (K562 [1]): 0.54 µM
IC50 (A549): 31.4 µM
Activity (K562 [2]): 1.1%
Activity (K562 [3]): 28.98%
Activity (K562 [4]): 52.34%
Activity (K562 [5]): 17.58%
Activity (K562 [6]): 10.05%
Activity (K562 [7]): 0.67%
Activity (K562 [8]): Active
Activity (K562 [9]): Active
Activity (K562 [10]): 15.11%
Activity (K562 [11]): 50.77%
Activity (K562 [12]): 13.99%
Activity (K562 [13]): 0.87%
Activity (K562 [14]): 4.62%
Activity (K562 [15]): 7.48%
Activity (K562 [16]): 81.75%
Activity (K562 [17]): 6.15%
Activity (K562 [18]): 1.15%
Activity (K562 [19]): 1.86%
Activity (K562 [20]): 20.34%
Activity (K562 [21]): 1.53%

COc1ccc(/C=C/C(=O)O[C@H]2C[C@@]3(C=CC(=O)O3)O[C@@H]2c2ccccc2)cc1
IC50 (MRC5): > 100 µM
IC50 (HeLa): 3.64 µM
IC50 (MDA-MB-231): > 100 µM
IC50 (MCF7): 2.22 µM
IC50 (Raji): 99.8 µM
IC50 (Jurkat): 21.1 µM
IC50 (HL-60): 6.37 µM
IC50 (K562 [1]): 1.11 µM
IC50 (A549): 23.1 µM
Activity (K562 [2]): 1.57%
Activity (K562 [3]): 30.72%
Activity (K562 [4]): 42.64%
Activity (K562 [5]): 25.07%
Activity (K562 [6]): 15.35%
Activity (K562 [7]): 3.15%
Activity (K562 [8]): inactive
Activity (K562 [9]): Active
Activity (K562 [10]): 26.37%
Activity (K562 [11]): 36.83%
Activity (K562 [12]): 22.36%
Activity (K562 [13]): 1.35%
Activity (K562 [14]): 0.96%
Activity (K562 [15]): 4.41%
Activity (K562 [16]): 80.32%
Activity (K562 [17]): 14.31%
Activity (K562 [18]): 0.78%
Activity (K562 [19]): 3.58%
Activity (K562 [20]): 65.19%
Activity (K562 [21]): 11.61%

O=C1C=C[C@@]2(C[C@H](O)[C@@H](c3ccccc3)O2)O1
IC50 (MRC5): > 100 µM
IC50 (HeLa): 2.12 µM
IC50 (MDA-MB-231): > 100 µM
IC50 (MCF7): 3.57 µM
IC50 (Raji): 5.97 µM
IC50 (Jurkat): 0.34 µM
IC50 (HL-60): 1.02 µM
IC50 (K562 [1]): 0.54 µM
IC50 (A549): 21.3 µM
Activity (K562 [2]): 1.26%
Activity (K562 [3]): 39.26%
Activity (K562 [4]): 35.2%
Activity (K562 [5]): 24.28%
Activity (K562 [6]): 11.74%
Activity (K562 [7]): 4.8%
Activity (K562 [8]): inactive
Activity (K562 [9]): Active
Activity (K562 [10]): 29.6%
Activity (K562 [11]): 26.52%
Activity (K562 [12]): 18.07%
Activity (K562 [13]): 0.94%
Activity (K562 [14]): 8.59%
Activity (K562 [15]): 11.28%
Activity (K562 [16]): 76.16%
Activity (K562 [17]): 3.97%
Activity (K562 [18]): 2.81%
Activity (K562 [19]): 3.69%
Activity (K562 [20]): 24.92%
Activity (K562 [21]): 1.3%

O=C1C=C[C@@]2(C[C@H](OC(=O)/C=C/c3ccccc3)[C@@H](c3ccccc3)O2)O1
IC50 (MRC5): > 100 µM
IC50 (HeLa): 0.58 µM
IC50 (MDA-MB-231): 3.45 µM
IC50 (MCF7): 0.58 µM
IC50 (Raji): 2.38 µM
IC50 (Jurkat): 87.6 µM
IC50 (HL-60): 5.61 µM
IC50 (K562 [1]): 20.5 µM
IC50 (A549): 28.1 µM
Activity (K562 [2]): 56.93%
Activity (K562 [3]): 23.1%
Activity (K562 [4]): 14.63%
Activity (K562 [5]): 5.34%
Activity (K562 [6]): 86.01%
Activity (K562 [7]): 4.12%
Activity (K562 [8]): Active
Activity (K562 [9]): Active
Activity (K562 [10]): 21.87%
Activity (K562 [11]): 13.85%
Activity (K562 [12]): 5.03%
Activity (K562 [13]): 54.83%
Activity (K562 [14]): 0.03%
Activity (K562 [15]): 4.67%
Activity (K562 [16]): 12.84%
Activity (K562 [17]): 82.46%
Activity (K562 [18]): 0.02%
Activity (K562 [19]): 3.48%
Activity (K562 [20]): 2.12%
Activity (K562 [21]): 68.98%

O=C1C=C[C@]2(C[C@H](OC(=O)/C=C/c3ccc([N+](=O)[O-])cc3)[C@H](c3ccccc3)O2)O1
IC50 (MRC5): > 100 µM
IC50 (HeLa): 11.5 µM
IC50 (MDA-MB-231): 4.48 µM
IC50 (MCF7): 7.55 µM
IC50 (Raji): 11.8 µM
IC50 (Jurkat): 10.2 µM
IC50 (HL-60): 4.32 µM
IC50 (K562 [1]): 14.3 µM
IC50 (A549): 3.12 µM
Activity (K562 [2]): 20.43%
Activity (K562 [3]): 30.42%
Activity (K562 [4]): 29.17%
Activity (K562 [5]): 19.98%
Activity (K562 [6]): 81.97%
Activity (K562 [7]): 0.64%
Activity (K562 [8]): Active
Activity (K562 [9]): Active
Activity (K562 [10]): 27.84%
Activity (K562 [11]): 27.16%
Activity (K562 [12]): 18.29%
Activity (K562 [13]): 18.7%
Activity (K562 [14]): 3.37%
Activity (K562 [15]): 3.87%
Activity (K562 [16]): 13.94%
Activity (K562 [17]): 78.82%
Activity (K562 [18]): 0.68%
Activity (K562 [19]): 0.78%
Activity (K562 [20]): 2.81%
Activity (K562 [21]): 15.89%
